An excerpt weighted towards active compounds, which were near 2.6% of everything screened.
TAAR1 antag: human TAAR1 antagonism | CHO RD-HGA16 TAAR1, Fluo-8 calcium fluorescence, antagonist | inhibition, % at 3 µM | 1.5% of 360,000 active;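 active = inhibition above a per-plate cutoff, the mean inhibition of test compounds on that plate plus 3 SD, cut at about 49% in these data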
Target sequence (Q96RJ0 whole entry, looked up): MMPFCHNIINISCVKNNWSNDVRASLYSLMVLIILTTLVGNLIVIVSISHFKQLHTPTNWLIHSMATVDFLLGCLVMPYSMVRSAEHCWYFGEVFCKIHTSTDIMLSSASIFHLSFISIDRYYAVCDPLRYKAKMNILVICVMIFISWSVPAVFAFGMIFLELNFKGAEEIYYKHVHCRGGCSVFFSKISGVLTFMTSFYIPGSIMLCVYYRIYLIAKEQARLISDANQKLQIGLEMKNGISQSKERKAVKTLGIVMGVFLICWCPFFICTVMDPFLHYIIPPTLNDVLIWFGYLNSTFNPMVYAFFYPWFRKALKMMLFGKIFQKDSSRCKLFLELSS
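System: RD-HGA16 CHO cells with stable hTAAR1 and Gα16 | Probe or stimulus: EC80 β-phenethylamine stimulus | Dosing: 3 µM, single point | Times: Dye loading 75 min at 37 °C, then 30 min room temperature | Measured by: Fluo-8 calcium-sensitive fluorescence | Read-out basis: % inhibition of agonist calcium response | Replicates: n of 1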
Platelet DG rel: platelet dense granule release activity. inhibition, %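 (compounds screened at 7.5 µM in platelet-rich plasma)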. 0.22% of 300,000 active. AID 1663. human platelet-rich plasma, SFLLRN dense granule ATP release, luminescence;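 active = mean replicate score, as percent of positive control, at or above 50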
TAAR1 ag: agonists of human TAAR1; 0.99% of 360,000 active; activation, % at 3 µM; CHO RD-HGA16 TAAR1, Fluo-8 calcium fluorescence; vehicle wells 0%, saturating PEA agonist 100%; Q96RJ0;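 active = activation above the mean activation of all test compounds in the run plus 3 SD, cut at about 38% in these data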
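Test system: RD-HGA16 (CHO) cells co-expressing Gα16 and hTAAR1 | Doses: Single dose, 3 µM | Schedule: 17-24 h seeding, 75 min 37 °C dye, 30 min RT | Evaluation: % activation from peak over basal fluorescence ratio, DMSO-to-PEA scaled | Technique: Kinetic Fluo-8 calcium fluorescence | Benchmarks: Low control DMSO, high control PEA (EC100)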
Rce1 inhib: inhibitors of yeast Ras-converting enzyme | 0.27% of 290,000 active | calls only | yeast membranes, quenched prenylated peptide cleavage fluorescence;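 active = fall in fluorescence gain of 50% or more versus controls, with final raw signal at or below 3038400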
Target sequence (Q03530 whole entry, looked up): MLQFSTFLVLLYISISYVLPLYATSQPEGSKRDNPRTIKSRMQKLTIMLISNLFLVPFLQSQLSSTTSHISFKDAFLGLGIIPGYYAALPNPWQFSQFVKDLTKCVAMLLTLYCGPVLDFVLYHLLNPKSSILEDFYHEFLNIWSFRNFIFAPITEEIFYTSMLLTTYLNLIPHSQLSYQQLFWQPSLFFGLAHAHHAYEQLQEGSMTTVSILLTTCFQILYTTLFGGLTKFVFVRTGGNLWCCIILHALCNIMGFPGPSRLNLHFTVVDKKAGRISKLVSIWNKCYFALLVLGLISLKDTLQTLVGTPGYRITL
VLA-4 inh: inhibition in a human VLA-4 binding assay; 0.2% of 330,000 active; P13612; AID 2557; VLA-4 expressing cells, ligand binding flow cytometry; inhibition, % (about 7 µM as worked out from the volumes in the protocol); in the data active = inhibition above about 50%
nonsel antag count: nonselective antagonism, TAAR1 counter-screen. shares compounds with TAAR1 antag. counterscreen cell line, calcium fluorescence, antagonist mode. inhibition, % at 3 µM. 77% of 2,400 active. AID 651780; in the data active = inhibition above about 22%;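 note: CHO-Ga16 host cells stimulated with ATP at an EC80 level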
TAAR1 antag conf: confirmation of human TAAR1 antagonists; 40% of 2,400 active; TAAR1-expressing cells, fluorescence antagonist read-out; shares compounds with TAAR1 antag; inhibition, % at 3 µM; in the data active = inhibition above about 49%;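 note: CHO-Ga16 host cells challenged with agonist PEA near its EC80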
Ga16 ag counter-1: nonselective Ga16 agonism, counter-screen. activation, % at 3 µM. shares compounds with TAAR1 antag. 18% of 2,400 active. AID 651953. Ga16-expressing cells, calcium fluorescence, agonist counterscreen; in the data active = activation above about 12%
TAAR1 ag counter: TAAR1 agonism, antagonist counter-screen | shares compounds with TAAR1 antag | hTAAR1 cell line, fluorescence activation, agonist mode | activation, % at 3 µM | 2% of 2,400 active | AID 651955; in the data active = activation above about 37%;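 note: CHO cells stably expressing TAAR1 with calcium dye readout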
TAAR1 ag confirm: human TAAR1 agonism, confirmed; 82% of 2,400 active; AID 651783; activation, % at 3 µM; CHO RD-HGA16 TAAR1, Fluo-8 calcium fluorescence; scaled: DMSO 0%, maximal phenethylamine 100%; shares compounds with TAAR1 ag;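 active = activation above a cutoff set at the run's mean compound activation plus 3 SD, cut at about 39% in these data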
Ga16 ag counter-2: nonselective agonist in parental cells, TAAR1 agonist counter-screen. activation, % at 3 µM. CHO-Ga16 parental, Fluo-8 calcium fluorescence; normalized to maximal ATP response, DMSO zero. 50% of 2,400 active. shares compounds with TAAR1 ag. AID 651787;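 active = activation above the run cutoff, the mean activation over all tested wells plus 3 SD, cut at about 12% in these data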
TAAR1 desens: human TAAR1 agonist that also desensitizes the receptor | CHO RD-HGA16 hTAAR1, Fluo-8 calcium, beta-PEA response inhibition | shares compounds with TAAR1 ag | inhibition, % at 3 µM | 46% of 2,400 active;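 active = inhibition above the run cutoff, the mean inhibition of all test compounds plus 3 SD, cut at about 49% in these data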;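 note: beta-PEA stimulus applied at its EC80; loss of beta-PEA calcium signal after compound pretreatment read as receptor desensitization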
Ga16 antag count: nonselective Ga16 antagonism, counter-screen; inhibition, % at 3 µM; CHO-Ga16 ATP-induced calcium, Fluo-8 fluorescence; AID 651952; shares compounds with TAAR1 ag; 39% of 2,400 active;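 active = inhibition above the plate's mean compound inhibition plus 3 SD, computed per plate, cut at about 22% in these data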
Hits are given with their value; i = inactive; nt = not tested or not shown.

SMILES	TAAR1 antag	Platelet DG rel	TAAR1 ag	Rce1 inhib	VLA-4 inh	TAAR1 ag confirm	Ga16 ag counter-2	TAAR1 desens	Ga16 antag count	others
Clc1cccc(Cl)c1NC1=NCCS1	i	nt	i	nt	nt	nt	nt	nt	nt
Cc1c(C(=O)N2CCC3(CC2)OCCO3)sc2ncnc(N3CCN(c4ccccn4)CC3)c12	61	nt	i	nt	i	nt	nt	nt	nt	nonsel antag count=28;TAAR1 antag conf=50;Ga16 ag counter-1=i;TAAR1 ag counter=i
C=C1[C@@H](C)[C@H]2[C@H](Cc3ccccc3)NC(=O)[C@]23OC(=O)/C=C/[C@H](O)CCC[C@@H](C)C/C=C/[C@H]3[C@@H]1O	72	i	i	i	i	nt	nt	nt	nt	nonsel antag count=32;TAAR1 antag conf=55;Ga16 ag counter-1=i;TAAR1 ag counter=i
Cc1cccn2c(=O)c3c(nc12)N1CCCCCC1C1(C3)C(=O)N(C)C(=O)N(C)C1=O (stereo unspecified)	i	i	i	i	i	nt	nt	nt	nt
COc1ccccc1OCCCn1cc(C(=O)c2ccco2)c2ccccc21	54	i	i	i	i	nt	nt	nt	nt	nonsel antag count=27;TAAR1 antag conf=i;Ga16 ag counter-1=i;TAAR1 ag counter=i
CN1C2c3ccccc3C3C4c5ccccc5C(C31)C(C2[N+](=O)[O-])N4C (stereo unspecified)	i	nt	i	i	i	nt	nt	nt	nt
COc1ccc(C(=O)C2CN(C)CC2c2ccc(Cl)cc2)cc1 (stereo unspecified)	i	i	i	i	i	nt	nt	nt	nt
C=CCn1c(O)c(C(C)=NCCC(c2ccccc2)c2ccccc2)c(=O)[nH]c1=O	52	i	i	i	i	nt	nt	nt	nt	nonsel antag count=27;TAAR1 antag conf=i;Ga16 ag counter-1=i;TAAR1 ag counter=i
O=C(Nc1ccc(F)cc1)N1CC2CC(C1)c1cccc(=O)n1C2 (stereo unspecified)	i	i	i	i	i	nt	nt	nt	nt
C#CCN[C@H](C)Cc1ccccc1	i	nt	i	nt	i	nt	nt	nt	nt
CC(=O)C1(c2ccccc2)CCN(C(=O)C2CCC(=O)N(CCc3cccc(F)c3)C2)CC1 (stereo unspecified)	61	i	i	i	i	nt	nt	nt	nt	nonsel antag count=i;TAAR1 antag conf=i;Ga16 ag counter-1=i;TAAR1 ag counter=i
Cc1cc(C=O)c(C)n1C(C)C	i	i	i	i	i	nt	nt	nt	nt
O=c1c2ccccc2nc(-c2ccccc2)n1-c1cccc(O)c1	i	i	i	i	i	nt	nt	nt	nt
Cc1cc(OCC(=O)NC(Cc2ccc(Cl)cc2)C(=O)O)c2c3c(c(=O)oc2c1)CCC3 (stereo unspecified)	i	i	i	i	i	nt	nt	nt	nt
CNc1ccc2nc3ccccc3[n+](C)c2c1	i	i	i	i	i	nt	nt	nt	nt
CCCCN1C(=O)NC(=O)C2(Cc3c(nc4c(C)cccn4c3=O)N3CCc4ccccc4C32)C1=O (stereo unspecified)	i	i	57	i	i	72	28	49	27
CCCC1(CC(C)CC)C(=O)NC(=O)NC1=O (stereo unspecified)	i	nt	51	nt	nt	78	i	i	i
COc1cccc(C(=O)C2CN(C)CC2c2ccc(Cl)cc2)c1 (stereo unspecified)	i	i	i	i	i	nt	nt	nt	nt
CCOC(=O)C(O)(c1cn(C)c2ccccc12)C(F)(F)F (stereo unspecified)	i	i	i	i	i	nt	nt	nt	nt
N[C@H](CO)Cc1ccccc1	i	nt	52	nt	nt	74	i	i	i
C=C1C(C)C2C(Cc3ccccc3)NC(=O)C23C(OC(C)=O)C=CC(C)(O)CC(C)CC=CC3C1O (stereo unspecified)	i	nt	i	nt	nt	nt	nt	nt	nt
O=C(C1CCC(=O)N1Cc1ccc(F)cc1)N1CCC2(CC1)OCCO2 (stereo unspecified)	i	i	i	i	i	nt	nt	nt	nt
COc1ccccc1OP(=O)(Nc1ccc(Br)cc1)Oc1ccccc1OC	78	i	i	i	i	nt	nt	nt	nt	nonsel antag count=30;TAAR1 antag conf=56;Ga16 ag counter-1=i;TAAR1 ag counter=i
O=C1NC(=O)N(c2ccc(Cl)cc2)C(=O)/C1=C\c1ccc(Sc2nc3ccccc3[nH]2)o1	i	i	60	i	i	i	i	i	i
COc1ccc(NP(=O)(Oc2ccc(Cl)cc2)Oc2ccc(Cl)cc2)cc1OC	i	i	i	i	i	nt	nt	nt	nt
SMILES	TAAR1 antag	Platelet DG rel	TAAR1 ag	Rce1 inhib	VLA-4 inh	TAAR1 ag confirm	Ga16 ag counter-2	TAAR1 desens	Ga16 antag count	others
COC(=O)C1=C(c2cccc(OCc3ccccc3)c2)C[C@@H]2CC[C@H]1N2C(=O)NCc1cccc(C(F)(F)F)c1	i	nt	i	nt	i	nt	nt	nt	nt
COC(=O)C1=C(c2ccc(F)cc2F)C[C@@H]2CC[C@H]1N2C(=O)NCC1CC1	nt	nt	nt	nt	i	nt	nt	nt	nt
O=C1NC(=O)C(=Cc2ccc(Sc3ccccc3)o2)C(=O)N1	i	i	i	i	i	nt	nt	nt	nt
COc1ccc(CCNCc2ccncc2)cc1	i	i	46	i	i	67	i	i	i
O=C1NC(=O)N(c2ccccc2F)C(=O)/C1=C/c1ccc(Oc2ccc([N+](=O)[O-])cn2)cc1	i	i	i	i	i	nt	nt	nt	nt
CC(Cc1ccccc1Sc1ccccc1)N(C)C (stereo unspecified)	i	i	48	i	i	70	i	i	i
c1ccc2c(NC3=NCCS3)cccc2c1	i	i	43	i	i	82	15	i	i
CN1CC(C(=O)c2ccccc2)C(c2ccccc2)C1 (stereo unspecified)	i	i	55	i	i	76	i	i	i
O=C1NC(=O)C(=Cc2ccc(-c3ccc(F)cc3O)o2)C(=O)N1	85	i	105	i	i	109	61	88	68
CN1CC(C(=O)c2ccc(Cl)cc2)C(c2ccccc2F)C1 (stereo unspecified)	i	i	45	i	i	74	i	i	i
CN(C)C(Cc1ccccc1)C(=O)c1ccccc1 (stereo unspecified)	i	i	i	i	i	nt	nt	nt	nt
CNC(C)Cc1ccccc1 (stereo unspecified)	66	nt	63	nt	i	94	19	83	i
Cc1cc(OCCN2CC2)c2ccccc2n1	nt	i	nt	i	i	nt	nt	nt	nt
CN1C[C@H](CO)C[C@@H]2c3cccc4[nH]cc(c34)C[C@H]21	i	i	42	i	i	57	i	i	i

Compound activity: PubChem BioAssay, several laboratories
